Data reported in ChEMBL document CHEMBL1143822, “Three-dimensional quantitative structure-activity relationship analysis of human CYP51 inhibitors” (Drug Metab Dispos, 2007).

T1: Lanosterol 14-alpha demethylase (Homo sapiens, UniProt Q16850)
T1 sequence (Q16850 whole entry): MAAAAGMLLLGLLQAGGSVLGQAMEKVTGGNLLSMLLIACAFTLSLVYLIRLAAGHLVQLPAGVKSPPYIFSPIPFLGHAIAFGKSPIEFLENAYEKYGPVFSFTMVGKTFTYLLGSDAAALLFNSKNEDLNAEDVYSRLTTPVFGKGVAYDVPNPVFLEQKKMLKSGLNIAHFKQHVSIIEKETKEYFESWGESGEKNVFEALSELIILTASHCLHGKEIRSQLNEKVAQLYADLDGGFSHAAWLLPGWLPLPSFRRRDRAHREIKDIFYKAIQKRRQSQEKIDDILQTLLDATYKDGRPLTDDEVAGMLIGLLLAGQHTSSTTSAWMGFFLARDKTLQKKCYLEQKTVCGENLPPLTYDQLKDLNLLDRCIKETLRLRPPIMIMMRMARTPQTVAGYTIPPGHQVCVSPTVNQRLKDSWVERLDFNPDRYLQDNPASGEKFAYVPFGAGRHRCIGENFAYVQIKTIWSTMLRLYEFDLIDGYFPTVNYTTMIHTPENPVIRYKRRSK


These molecules were tested against T1, Lanosterol 14-alpha demethylase (assay: Binding affinity to human CYP51).

Molecule | Kd
CC(=O)N1CCN(c2ccc(OC[C@H]3CO[C@](Cn4ccnc4)(c4ccc(Cl)cc4Cl)O3)cc2)CC1 [KETOCONAZOLE] | 8 µM

Each molecule was assayed against T1, Lanosterol 14-alpha demethylase (assay: Inhibition of human CYP51 expressed in Topp 3 cells by lanosterol demethylase assay).
Format: cell-based
Outline: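 0.5 ml phosphate buffer pH 7.4 with KCN, NADPH regenerating system, 60 min at 37 °C. Triene product extracted and quantified by chromatography (ergosterol internal standard). IC50 read from plot of % activity remaining vs concentration.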

Molecule | IC50
Clc1ccccc1C(c1ccccc1)(c1ccccc1)n1ccnc1 [CLOTRIMAZOLE] | 0.13 µM
Clc1ccc(COC(Cn2ccnc2)c2ccc(Cl)cc2Cl)cc1 (stereo not given) [ECONAZOLE] | 0.05 µM
Clc1ccc(COC(Cn2ccnc2)c2ccc(Cl)cc2Cl)c(Cl)c1 (stereo not given) [MICONAZOLE] | 0.2 µM
Cc1ncc([N+](=O)[O-])n1CCO [METRONIDAZOLE] | > 200 µM
O=C(NC(Cc1ccccc1)C(=O)N1CCC(O)CC1)c1ccc[nH]1 (stereo not given) | > 200 µM
O=C(N[C@H](Cc1ccccc1)C(=O)N1CCC(O)CC1)c1cc2cc(Cl)ccc2[nH]1 | 100 µM
CO[C@H]1/C=C/O[C@@]2(C)Oc3c(C)c(O)c4c(O)c(c(/C=N/N5CCN(C)CC5)c(O)c4c3C2=O)NC(=O)/C(C)=C\C=C\[C@H](C)[C@H](O)[C@@H](C)[C@@H](O)[C@@H](C)[C@H](OC(C)=O)[C@@H]1C [RIFAMPIN] | 30 µM
c1ccc(-c2ccc(C(c3ccccc3)n3ccnc3)cc2)cc1 (stereo not given) [BIFONAZOLE] | 0.342 µM
Nc1ccc(S(=O)(=O)Nc2ccnn2-c2ccccc2)cc1 [SULFAPHENAZOLE] | > 200 µM
O=C(N[C@@H](Cc1ccc(F)cc1)C(=O)N1CCC(O)CC1)c1cc2cc(Cl)ccc2[nH]1 | 4 µM
CC[C@H](C)C(=O)O[C@H]1C[C@@H](C)C=C2C=C[C@H](C)[C@H](CC[C@@H]3C[C@@H](O)CC(=O)O3)[C@H]21 [LOVASTATIN] | > 200 µM
CC(=O)N1CCN(c2ccc(OC[C@H]3CO[C@](Cn4ccnc4)(c4ccc(Cl)cc4Cl)O3)cc2)CC1 [KETOCONAZOLE] | 0.19 µM
O=C(N[C@@H](Cc1ccccc1)C(=O)N1CCC(O)CC1)c1cc2c([nH]1)CCCC2 | > 200 µM
C[C@]12CC[C@H]3[C@@H](CCC4=CC(=O)CC[C@@]43C)[C@@H]1CC[C@@H]2O [TESTOSTERONE] | 50 µM
COc1ccc(C[C@H](NC(=O)c2cc3cc(Cl)ccc3[nH]2)C(=O)N2CCC(O)CC2)cc1 | 4.5 µM
O=C(NC(Cc1ccccc1)C(=O)O)c1cc2cc(Cl)ccc2[nH]1 (stereo not given) | > 200 µM
O=C(N[C@@H](Cc1c[nH]cn1)C(=O)N1CCC(O)CC1)c1cc2cc(Cl)ccc2[nH]1 | 1.3 µM
CC(=O)[C@H]1CC[C@H]2[C@@H]3CCC4=CC(=O)CC[C@]4(C)[C@H]3CC[C@]12C [PROGESTERONE] | > 200 µM
CCC(C)n1ncn(-c2ccc(N3CCN(c4ccc(OCC5COC(Cn6cncn6)(c6ccc(Cl)cc6Cl)O5)cc4)CC3)cc2)c1=O (stereo not given) [ITRACONAZOLE] | 3.6 µM
Cc1cccc(N(C)C(=S)Oc2ccc3ccccc3c2)c1 [TOLNAFTATE] | 50 µM
O=C(N[C@@H](Cc1ccc(Cl)cc1)C(=O)N1CCC(O)CC1)c1cc2cc(Cl)ccc2[nH]1 | 9.7 µM
O=C(NC1(C(=O)N2CCC(O)CC2)CCCC1)c1cc2cc(Cl)ccc2[nH]1 | 100 µM

Molecule | IC50
O=C1C(CC[S+]([O-])c2ccccc2)C(=O)N(c2ccccc2)N1c1ccccc1 (stereo not given) [SULFINPYRAZONE] | > 200 µM
CCCCC/C=C\C/C=C\C/C=C\C/C=C\CCCC(=O)NCCO [ANANDAMIDE] | > 200 µM
CCCCNC(=O)NS(=O)(=O)c1ccc(C)cc1 [TOLBUTAMIDE] | > 200 µM
COC1=CC(=O)C[C@@H](C)[C@]12Oc1c(Cl)c(OC)cc(OC)c1C2=O [GRISEOFULVIN] | 50 µM
O=C(N[C@@H](Cc1ccccc1)C(=O)N1CCC(O)CC1)c1cc2ccccc2[nH]1 | 0.91 µM
CCCCC/C=C\C/C=C\C/C=C\C/C=C\CCCC(=O)O [ARACHIDONIC ACID] | > 200 µM
O=C(N[C@@H](Cc1ccccc1F)C(=O)N1CCC(O)CC1)c1cc2cc(Cl)ccc2[nH]1 | 0.8 µM
Clc1ccc(C2(Cn3cncn3)OCCO2)c(Cl)c1 [AZACONAZOLE] | > 10 µM
O=C(N[C@@H](Cc1ccccc1)C(=O)N1CCC(O)CC1)c1cc2cc(Cl)ccc2[nH]1 | 3.1 µM
Cn1cc[nH]c1=S [METHIMAZOLE] | > 200 µM
CC[C@H]1OC(=O)[C@H](C)[C@@H](O[C@H]2C[C@@](C)(OC)[C@@H](O)[C@H](C)O2)[C@H](C)[C@@H](O[C@@H]2O[C@H](C)C[C@H](N(C)C)[C@H]2O)[C@](C)(O)C[C@@H](C)C(=O)[C@H](C)[C@@H](O)[C@]1(C)O [ERYTHROMYCIN] | > 200 µM
O=C(N[C@@H](Cc1ccccc1)C(=O)N1CCC(O)CC1)c1cc2cc(F)ccc2[nH]1 | 75 µM
O=C(N[C@@H](Cc1ccccc1Cl)C(=O)N1CCC(O)CC1)c1cc2cc(Cl)ccc2[nH]1 [ANALOGUE A] | 0.3 µM
CC(C)CCC[C@@H](C)[C@H]1CC[C@H]2[C@@H]3CC=C4C[C@@H](O)CC[C@]4(C)[C@H]3CC[C@]12C [CHOLESTEROL] | > 200 µM
O=C(N[C@@H](Cc1ccc(O)cc1)C(=O)N1CCC(O)CC1)c1cc2cc(Cl)ccc2[nH]1 | 2.5 µM
CC(C)N1CCN(c2ccc(OC[C@H]3CO[C@](Cn4cncn4)(c4ccc(Cl)cc4Cl)O3)cc2)CC1 [TERCONAZOLE] | 3 µM
CCCNC(=O)NS(=O)(=O)c1ccc(Cl)cc1 [CHLORPROPAMIDE] | > 200 µM
CC(=O)[C@H]1CC[C@H]2[C@@H]3CC=C4C[C@@H](O)CC[C@]4(C)[C@H]3CC[C@]12C [PREGNENOLONE] | > 200 µM
OC(c1ccccc1)(c1cncnc1)c1ccc(Cl)cc1Cl (stereo not given) [TRIARIMOL] | > 10 µM
O=C(N[C@@H](Cc1cccnc1)C(=O)N1CCC(O)CC1)c1cc2cc(Cl)ccc2[nH]1 | 26 µM
c1ccc2[nH]cnc2c1 [BENZIMIDAZOLE] | > 200 µM

The molecules below were run on CC(C)=CCC[C@@H](C)[C@H]1CC[C@@]2(C)C3=C(CC[C@]12C)[C@@]1(C)CC[C@H](O)C(C)(C)[C@@H]1CC3 (assay: Binding affinity to human reconstituted CYP51).

Molecule | Km
Lanosterol 14-alpha demethylase (Homo sapiens) (protein) MAAAAGMLLLGLLQAGGSVLGQAMEKVTGGNLLSMLLIACAFTLSLVYLIRLAAGHLVQLPAGVKSPPYIFSPIPFLGHAIAFGKSPIEFLENAYEKYGPVFSFTMVGKTFTYLLGSDAAALLFNSKNEDLNAEDVYSRLTTPVFGKGVAYDVPNPVFLEQKKMLKSGLNIAHFKQHVSIIEKETKEYFESWGESGEKNVFEALSELIILTASHCLHGKEIRSQLNEKVAQLYADLDGGFSHAAWLLPGWLPLPSFRRRDRAHREIKDIFYKAIQKRRQSQEKIDDILQTLLDATYKDGRPLTDDEVAGMLIGLLLAGQHTSSTTSAWMGFFLARDKTLQKKCYLEQKTVCGENLPPLTYDQLKDLNLLDRCIKETLRLRPPIMIMMRMARTPQTVAGYTIPPGHQVCVSPTVNQRLKDSWVERLDFNPDRYLQDNPASGEKFAYVPFGAGRHRCIGENFAYVQIKTIWSTMLRLYEFDLIDGYFPTVNYTTMIHTPENPVIRYKRRSK | 30 µM
